Assay results taken from publication PMC10424151 (Molecular Therapy. Nucleic Acids, 2023).

Tests used:
[1] = Dynamic light-scattering measurement of hydrodynamic radius; type: physicochemical; settings: DLS, 100 μM peptide + 1 μM bDNA, 1 h incubation, 25 °C
How it was run: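 bDNA was dissolved in self-assembly buffer, pH 7.4, and filtered through 0.22 µm. Linear peptide (100 µM) was incubated with 1 µM bDNA for 1 h, with peptide alone as control. DLS was read at 658 nm with a 175° scattering angle at 25°C, averaging triplicate readings. Rh came from autocorrelation analysis via the translational diffusion coefficient and the Stokes-Einstein relation.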

DNase I = biological target: T1, DNase I (Homo sapiens, UniProt P24855); assay: DNase I stability assay; type: in vitro ADME; settings: for stability of peptide-bDNA complex in the presence of DNase I: 1 μM bDNA + 50 or 100 μM peptide, 10 U/mL DNase I, up to 30 min, 37 °C, 2% AGE
T1 sequence (P24855 23-282): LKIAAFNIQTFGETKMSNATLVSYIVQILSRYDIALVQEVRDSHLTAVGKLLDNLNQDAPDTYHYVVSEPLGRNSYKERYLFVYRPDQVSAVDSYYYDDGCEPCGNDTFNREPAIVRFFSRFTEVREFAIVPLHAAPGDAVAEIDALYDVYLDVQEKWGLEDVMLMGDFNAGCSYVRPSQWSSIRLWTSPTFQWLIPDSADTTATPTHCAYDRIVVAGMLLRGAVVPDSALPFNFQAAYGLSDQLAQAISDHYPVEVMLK
How it was run: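 Complexes of 1 µM bDNA pre-incubated with 100 µM linear peptide were exposed to 10 U/mL DNase I for 15 and 30 min. A second set used 1 µM bDNA with 50 µM linear peptide, digested for 5, 10, 20 and 30 min at 37°C. Digests were run on 2% agarose gels at 80 V for 25 min, and stability was judged from band intensity.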

HCT-116 cells = assay: Cellular uptake of Alexa 488-labeled bDNA by FACS; type: cell-based; settings: HCT-116, 75 nM Alexa 488-labeled bDNA + 25 μM peptide, overnight
How it was run: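 HCT-116 cells (2×10^5 per well) seeded overnight in serum-free DMEM, then washed twice with PBS. Alexa 488-bDNA (75 nM) premixed with test peptide (25 μM) in DMEM about 30 min at room temperature, added to cells and left overnight at 37 °C. Cells detached with 0.25% trypsin/0.53 mM EDTA (5 min, 37 °C), pelleted at 700 × g for 5 min, washed twice, resuspended in PBS and analysed by flow cytometry.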

Alexa 488 bDNA = assay: Absorbance; type: binding; settings: 1 μM Alexa 488 bDNA, peptide/bDNA 0:1 to 100:1, 1 h, 25 °C, 495 nm
How it was run: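 Alexa 488-labelled bDNA (1 μM) incubated 1 h at 25 °C with linear test peptide at peptide/bDNA molar ratios 0:1 to 100:1. UV-vis absorbance spectra recorded over 450–550 nm. Hypochromicity expressed as ΔOD_r = (OD0 − OD)/OD0, where OD0 is free labelled bDNA and OD is the bDNA–peptide complex, then plotted against molar ratio.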

[2] = Release of bDNA from peptide complexes; type: in vitro ADME; settings: 1 μM bDNAaso + 100 μM W4R4 in serum-free DMEM, 1% SDS, 30 min, 2% agarose gel
How it was run: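 Gel-shift release: 1 μM bDNAaso was complexed with 100 μM test peptide in 20 μL serum-free DMEM for 1 h at room temperature. The complex was exposed to 1% SDS for 30 min, then run on 2% agarose for 25 min at constant 80 V and the gel imaged.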

bDNAaso [3] = assay: Isothermal titration calorimetry of linear peptides with bDNA; type: binding; settings: 25 °C, 1 μM bDNA titrated with 100 μM peptide, 1× TEAM buffer pH 7.4
bDNAaso [4] = assay: CD titration of bDNAaso with linear peptides; type: binding; settings: 1 μM bDNA, 5 to 100 μM peptide, 25 °C (Figures 4G and S13G)
[5] = Zeta potential measurement; type: physicochemical; settings: 1 μM bDNA + 100 μM peptide, 1 h, 25 °C
How it was run: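 bDNA (1 μM) incubated 1 h with 100 μM linear test peptide. bDNA alone and peptide alone at the same concentrations incubated 1 h at 25 °C as controls. Zeta potential […] by the Smoluchowski approximation. Values are the mean of triplicate readings.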

| Substance | change of hydrodynamic radii of the peptide in the presence of bDNAs [1] | stability of peptide-bDNA complex in the presence of DNase I (DNase I) | cellular internalization relative to W3R3 (FACS) (HCT-116 cells) [fold] | change in absorbance of Alexa 488 bDNA with increasing molar ratio of peptide (Alexa 488 bDNA) | effect of SDS on the W4R4-bDNAaso complex [2] | binding affinity to bDNAaso relative to other peptide-bound bDNAs (ITC) (bDNAaso [3]) | CD peak intensities of bDNA in peptide-bDNA complex (bDNAaso [4]) | zeta potential of bDNA in the presence of the peptide [5] | protection of peptide-bound bDNAs against nuclease degradation (DNase I; peptide-bound bDNAs, Figures S19 and S20) [%] |
| --- | --- | --- | --- | --- | --- | --- | --- | --- | --- |
| Ac-WWWGGGRRR-Am [W3R3] | moderate increase | retained the stability | – | – | – | – | – | – | – |
| Ac-WWWWGGRRRR-Am [W4R4] | increased significantly | retained the stability | 1.7 | significant decline in absorbance | triggered the release | about nine times higher | flattened to the baseline | positive zeta potential | – |
| Ac-WWWWGGHHHH-Am [W4H4] | increased significantly | degraded close to the control | – | no significant alteration in absorbance | – | – | – | – | 20 |
| Ac-WWWGGHHHH-Am [W3H4] | moderate increase | – | – | – | – | – | – | – | – |
